Measured values: ChEMBL document CHEMBL1221376, “Identification and optimization of novel 2-(4-oxo-2-aryl-quinazolin-3(4H)-yl)acetamide vasopressin V3 (V1b) receptor antagonists” (Bioorg Med Chem Lett, 2010)

Each compound was assayed against T1, Vasopressin V1b receptor (Rattus norvegicus, UniProt P48974) (assay: Displacement of [3H]AVP from rat vasopressin V3 receptor).
T1 sequence (P48974 whole entry): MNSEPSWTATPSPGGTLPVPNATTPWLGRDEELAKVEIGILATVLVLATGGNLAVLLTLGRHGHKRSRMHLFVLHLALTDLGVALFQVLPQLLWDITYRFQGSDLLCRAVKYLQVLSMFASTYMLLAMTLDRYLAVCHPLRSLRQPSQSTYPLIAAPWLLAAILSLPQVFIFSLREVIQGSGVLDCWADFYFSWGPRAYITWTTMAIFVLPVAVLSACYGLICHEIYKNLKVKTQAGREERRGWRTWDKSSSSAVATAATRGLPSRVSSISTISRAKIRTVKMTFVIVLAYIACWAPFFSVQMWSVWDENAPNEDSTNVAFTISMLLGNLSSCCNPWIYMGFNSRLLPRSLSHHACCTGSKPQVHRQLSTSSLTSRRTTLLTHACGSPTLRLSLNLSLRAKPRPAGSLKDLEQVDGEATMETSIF

SMILES | IC50
O=C(Cn1c(-c2ccccc2)nc2ccc(OCCCN3CCOCC3)cc2c1=O)NCC1CC1 | 0.21 µM

These compounds were tested against T2, Oxytocin receptor (Homo sapiens, UniProt P30559) (assay: Displacement of [3H]oxytocin from human oxytocin receptor).
T2 sequence (P30559 whole entry): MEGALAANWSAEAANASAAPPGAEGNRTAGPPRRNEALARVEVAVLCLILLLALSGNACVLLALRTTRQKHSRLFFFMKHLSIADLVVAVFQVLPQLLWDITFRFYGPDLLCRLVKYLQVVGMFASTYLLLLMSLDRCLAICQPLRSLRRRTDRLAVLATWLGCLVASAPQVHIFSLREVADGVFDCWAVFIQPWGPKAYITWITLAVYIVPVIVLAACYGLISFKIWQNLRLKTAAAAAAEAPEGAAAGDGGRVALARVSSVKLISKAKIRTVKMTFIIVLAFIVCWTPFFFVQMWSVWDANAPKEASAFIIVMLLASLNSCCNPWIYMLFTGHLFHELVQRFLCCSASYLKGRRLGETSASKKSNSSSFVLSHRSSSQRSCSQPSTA

SMILES | IC50
O=C(Cn1c(-c2ccccc2)nc2ccc(OCCCN3CCOCC3)cc2c1=O)NCC1CC1 | > 100 µM

What follows are compounds tested against Vasopressin V2 receptor (Homo sapiens, UniProt P30518) (assay: Displacement of [3H]AVP from human vasopressin V2 receptor).
Chain of Vasopressin V2 receptor (P30518 whole entry): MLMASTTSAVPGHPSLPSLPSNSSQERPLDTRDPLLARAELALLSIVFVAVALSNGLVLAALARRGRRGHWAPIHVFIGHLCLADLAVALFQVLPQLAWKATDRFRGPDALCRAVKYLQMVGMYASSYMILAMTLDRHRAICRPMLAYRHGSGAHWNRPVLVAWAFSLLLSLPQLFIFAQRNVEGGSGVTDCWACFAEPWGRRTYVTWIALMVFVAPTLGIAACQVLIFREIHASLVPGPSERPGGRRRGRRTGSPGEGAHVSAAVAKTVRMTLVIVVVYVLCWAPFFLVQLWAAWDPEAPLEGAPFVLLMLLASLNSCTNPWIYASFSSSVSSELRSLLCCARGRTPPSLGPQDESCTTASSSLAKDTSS

SMILES | IC50
O=C(Cn1c(-c2ccccc2)nc2ccc(OCCCN3CCOCC3)cc2c1=O)NCC1CC1 | > 100 µM

Each compound was assayed against Vasopressin V1a receptor (Homo sapiens) (UniProt P37288) (assay: Displacement of [3H]AVP from human vasopressin V1a receptor at 5 uM).
Chain of Vasopressin V1a receptor (Homo sapiens) (P37288 whole entry, looked up): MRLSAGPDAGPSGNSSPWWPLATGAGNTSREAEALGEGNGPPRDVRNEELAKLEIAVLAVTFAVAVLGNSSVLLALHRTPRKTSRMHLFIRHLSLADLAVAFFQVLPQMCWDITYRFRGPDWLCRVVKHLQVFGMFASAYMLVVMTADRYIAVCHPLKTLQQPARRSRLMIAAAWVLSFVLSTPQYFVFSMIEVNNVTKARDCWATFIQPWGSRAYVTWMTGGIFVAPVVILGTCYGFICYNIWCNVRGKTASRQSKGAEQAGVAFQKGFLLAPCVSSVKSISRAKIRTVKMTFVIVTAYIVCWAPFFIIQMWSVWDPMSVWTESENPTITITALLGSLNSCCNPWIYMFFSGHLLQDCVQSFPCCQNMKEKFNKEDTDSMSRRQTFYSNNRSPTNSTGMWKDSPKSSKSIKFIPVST
Method in brief: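 Membrane binding using membranes from CHO cells stably expressing human V1a receptor, with 5 nM [3H]-AVP (final) and test compound in 50 mM Tris–HCl pH 7.4, 5 mM MgCl2, 1 mg/mL BSA and 0.5% DMSO. Incubated 60 min at room temperature, then rapid filtration over polyethylenimine-soaked GF/B filters. Filters washed with ice-cold Tris–HCl, dried 30 min at 55 °C, scintillation counted.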

SMILES | inhibition
O=C(Cn1c(-c2ccccc2)nc2ccc(OCCCN3CCOCC3)cc2c1=O)NCC1CC1 | 6%

These compounds were tested against T3, Vasopressin V1b receptor (Homo sapiens, UniProt P47901) (assay: Displacement of [3H]AVP from human vasopresin3 receptor expressed in CHO cells).
T3 sequence (P47901 whole entry): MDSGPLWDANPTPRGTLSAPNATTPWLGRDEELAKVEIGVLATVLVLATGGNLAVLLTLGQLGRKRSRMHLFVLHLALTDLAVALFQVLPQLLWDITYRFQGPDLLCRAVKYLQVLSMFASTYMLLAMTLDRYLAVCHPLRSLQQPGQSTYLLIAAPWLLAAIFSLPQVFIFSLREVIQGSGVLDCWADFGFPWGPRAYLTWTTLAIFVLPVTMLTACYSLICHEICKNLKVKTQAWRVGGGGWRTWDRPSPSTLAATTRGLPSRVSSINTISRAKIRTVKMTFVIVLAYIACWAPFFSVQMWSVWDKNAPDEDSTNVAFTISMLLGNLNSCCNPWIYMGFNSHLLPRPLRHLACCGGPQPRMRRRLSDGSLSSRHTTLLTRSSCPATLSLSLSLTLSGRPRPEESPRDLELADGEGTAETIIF
Assay type: cell-based
Method in brief: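 Whole-cell binding on CHO cells stably expressing human V3 (V1b) receptor, grown at 37 °C with 5% CO2. Cells seeded at 30,000 per well, cultured overnight at 37 °C, then washed twice with PBS. Serially diluted compounds plus 5 nM [3H]-AVP (final) in PBS with 10 mM MgCl2, 0.1% BSA and 1% DMSO, 30 min at room temperature. Washed, air dried, scintillation counted.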

SMILES | IC50
NCCCOc1ccc2nc(-c3ccccc3)n(CC(=O)NCC3CC3)c(=O)c2c1 | 3.6 µM
O=C(Cn1c(-c2ccccc2)nc2ccc(OCCCN3CCCC3)cc2c1=O)NCC1CC1 | 1.8 µM
O=C(Cn1c(-c2ccccc2)nc2ccc(OCCCN3CCNCC3)cc2c1=O)NCC1CC1 | 25.8 µM
CCN(CC)CCCOc1ccc2nc(-c3ccccc3)n(CC(=O)NCC3CC3)c(=O)c2c1 | 3.8 µM
NCCOc1ccc2nc(-c3ccccc3)n(CC(=O)NCC3CC3)c(=O)c2c1 | 4 µM
O=C(Cn1c(-c2ccccc2)nc2ccc(OCCCN3CCCCC3)cc2c1=O)NCC1CC1 | 0.31 µM
O=C(CCc1ccc(O)cc1)NCCOc1ccc2nc(-c3ccccc3)n(CC(=O)NCC3CC3)c(=O)c2c1 | > 100 µM
CN1CCN(CCCCOc2ccc3nc(-c4ccccc4)n(CC(=O)NCC4CC4)c(=O)c3c2)CC1 | 4.8 µM
CC(C)C[C@@H](COc1ccc2nc(-c3ccccc3)n(CC(=O)NCC3CC3)c(=O)c2c1)NC(=O)CN | 5.1 µM
O=C(Cn1c(-c2ccccc2)nc2ccc(OCCCN3CCC(O)CC3)cc2c1=O)NCC1CC1 | 1.1 µM
O=C(Cn1c(-c2ccccc2)nc2ccc(OCCCN3CCCCCC3)cc2c1=O)NCC1CC1 | 0.34 µM
CN1CCN(CCCOc2ccc3nc(-c4ccccc4)n(CC(=O)NCC4CC4)c(=O)c3c2)CC1 | 1.7 µM
O=C(Cn1c(-c2ccccc2)nc2ccc(O)cc2c1=O)NCC1CC1 | > 100 µM
O=C(Cn1c(-c2ccccc2)nc2ccc(OCCCN3CCOCC3)cc2c1=O)NCC1CC1 | 0.12 µM
CNCCCOc1ccc2nc(-c3ccccc3)n(CC(=O)NCC3CC3)c(=O)c2c1 | 7.6 µM
NCCCCOc1ccc2nc(-c3ccccc3)n(CC(=O)NCC3CC3)c(=O)c2c1 | > 30 µM
NCCCCCOc1ccc2nc(-c3ccccc3)n(CC(=O)NCC3CC3)c(=O)c2c1 | > 30 µM
CN1CCN(CCOc2ccc3nc(-c4ccccc4)n(CC(=O)NCC4CC4)c(=O)c3c2)CC1 | 22 µM
COC1CCN(CCCOc2ccc3nc(-c4ccccc4)n(CC(=O)NCC4CC4)c(=O)c3c2)CC1 | 0.71 µM
NCCCCCCOc1ccc2nc(-c3ccccc3)n(CC(=O)NCC3CC3)c(=O)c2c1 | > 100 µM
NCC(=O)NCCOc1ccc2nc(-c3ccccc3)n(CC(=O)NCC3CC3)c(=O)c2c1 | 30.5 µM
CC(C)C[C@H](N)COc1ccc2nc(-c3ccccc3)n(CC(=O)NCC3CC3)c(=O)c2c1 | 2.1 µM
CC(C)C[C@@H](COc1ccc2nc(-c3ccccc3)n(CC(=O)NCC3CC3)c(=O)c2c1)NC(=O)[C@@H](N)Cc1ccc(O)cc1 | 0.2 µM
